According to ChEMBL document CHEMBL1134325, “Diaminoindanes as microsomal triglyceride transfer protein inhibitors” (J Med Chem, 2001):

What was measured:
[1] = target: T1, Microsomal triglyceride transfer protein large subunit (Homo sapiens, UniProt P55157); test: In vitro inhibitory activity against MTP using MTP transfer assay
T1 sequence (P55157 whole entry): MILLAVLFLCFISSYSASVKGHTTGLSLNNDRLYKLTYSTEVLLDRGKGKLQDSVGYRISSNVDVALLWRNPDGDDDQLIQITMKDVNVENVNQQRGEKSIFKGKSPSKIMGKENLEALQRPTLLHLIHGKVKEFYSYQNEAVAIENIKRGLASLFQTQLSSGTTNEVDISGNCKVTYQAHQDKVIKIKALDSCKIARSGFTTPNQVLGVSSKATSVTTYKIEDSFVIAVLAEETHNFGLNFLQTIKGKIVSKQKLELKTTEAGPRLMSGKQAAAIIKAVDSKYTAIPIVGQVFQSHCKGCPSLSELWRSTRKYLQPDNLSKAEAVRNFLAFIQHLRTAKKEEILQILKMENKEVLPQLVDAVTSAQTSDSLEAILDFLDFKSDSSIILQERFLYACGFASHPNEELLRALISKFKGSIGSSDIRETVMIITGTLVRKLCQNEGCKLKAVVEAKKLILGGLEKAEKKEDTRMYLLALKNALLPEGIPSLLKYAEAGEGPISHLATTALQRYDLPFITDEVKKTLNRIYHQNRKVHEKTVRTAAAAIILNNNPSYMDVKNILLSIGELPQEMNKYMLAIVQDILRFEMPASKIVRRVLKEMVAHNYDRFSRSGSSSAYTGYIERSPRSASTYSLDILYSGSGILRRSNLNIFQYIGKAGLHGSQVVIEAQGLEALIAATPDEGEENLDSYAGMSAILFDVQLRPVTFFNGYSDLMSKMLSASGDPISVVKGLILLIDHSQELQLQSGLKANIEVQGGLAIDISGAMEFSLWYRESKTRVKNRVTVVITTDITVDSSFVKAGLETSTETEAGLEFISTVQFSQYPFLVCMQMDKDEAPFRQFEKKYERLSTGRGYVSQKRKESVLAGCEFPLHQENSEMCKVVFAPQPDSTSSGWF

Canis familiaris [2] = test: Inhibition of plasma total cholesterol in the normolipidemic dogs after day 0 of oral administration of 1 mg/kg/ day.; type: functional, Canis lupus familiaris
Outline: (§1)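 Normolipidemic dogs dosed once daily for 4 days by oral gavage, compound suspended in cornstarch vehicle. Plasma sampled 24 h after dosing on days 0, 2, 3 and 4, assayed for triglycerides and total cholesterol (mg/dL). Mean percent inhibition versus day-0 level is given for treated dogs; n = 6 per group; significance by one-way ANOVA, p < 0.05.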

Canis familiaris [3] = test: Inhibition of plasma total cholesterol in the normolipidemic dogs after day 0 of oral administration of 10 mg/kg/ day.; type: functional, Canis lupus familiaris; outline: as §1
Canis familiaris [4] = test: Inhibition of plasma total cholesterol in the normolipidemic dogs after day 0 of oral administration of 2.5 mg/kg/ day.; type: functional, Canis lupus familiaris; outline: as §1
Canis familiaris [5] = test: Inhibition of plasma total cholesterol in the normolipidemic dogs after day 0 of oral administration of 5 mg/kg/ day.; type: functional, Canis lupus familiaris; outline: as §1
Canis familiaris [6] = test: Inhibition of plasma total cholesterol in the normolipidemic dogs after day 2 of oral administration of 1 mg/kg/ day.; type: functional, Canis lupus familiaris; outline: as §1
Canis familiaris [7] = test: Inhibition of plasma total cholesterol in the normolipidemic dogs after day 2 of oral administration of 5 mg/kg/ day.; type: functional, Canis lupus familiaris; outline: as §1
Canis familiaris [8] = test: Inhibition of plasma total cholesterol in the normolipidemic dogs after day 3 of oral administration of 5 mg/kg/ day.; type: functional, Canis lupus familiaris; outline: as §1
Canis familiaris [9] = test: Inhibition of plasma total cholesterol in the normolipidemic dogs after day 4 of oral administration of 1 mg/kg/ day; type: functional, Canis lupus familiaris; outline: as §1
Canis familiaris [10] = test: Inhibition of plasma total cholesterol in the normolipidemic dogs after day 4 of oral administration of 10 mg/kg/ day.; type: functional, Canis lupus familiaris; outline: as §1
Canis familiaris [11] = test: Inhibition of plasma total cholesterol in the normolipidemic dogs after day 4 of oral administration of 2.5 mg/kg/ day; type: functional, Canis lupus familiaris; outline: as §1
Canis familiaris [12] = test: Inhibition of plasma total triglycerides in the normolipidemic dogs after day 0 of oral administration of 1 mg/kg/ day.; type: functional, Canis lupus familiaris; outline: as §1
Canis familiaris [13] = test: Inhibition of plasma total triglycerides in the normolipidemic dogs after day 0 of oral administration of 10 mg/kg/ day.; type: functional, Canis lupus familiaris; outline: as §1
Canis familiaris [14] = test: Inhibition of plasma total triglycerides in the normolipidemic dogs after day 0 of oral administration of 2.5 mg/kg/ day.; type: functional, Canis lupus familiaris; outline: as §1
Canis familiaris [15] = test: Inhibition of plasma total triglycerides in the normolipidemic dogs after day 0 of oral administration of 5 mg/kg/ day.; type: functional, Canis lupus familiaris; outline: as §1
Canis familiaris [16] = test: Inhibition of plasma total triglycerides in the normolipidemic dogs after day 2 of oral administration of 1 mg/kg/ day.; type: functional, Canis lupus familiaris; outline: as §1
Canis familiaris [17] = test: Inhibition of plasma total triglycerides in the normolipidemic dogs after day 2 of oral administration of 10 mg/kg/ day.; type: functional, Canis lupus familiaris; outline: as §1
Canis familiaris [18] = test: Inhibition of plasma total triglycerides in the normolipidemic dogs after day 2 of oral administration of 2.5 mg/kg/ day.; type: functional, Canis lupus familiaris; outline: as §1
Rattus norvegicus [19] = test: Inhibition of plasma triglycerides in normolipidemic rats after 2 hr of 10 mg/kg oral dosing; type: functional
Outline: (§2)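 Overnight-fasted normolipidemic rats received a single oral dose in cornstarch vehicle. Blood was drawn at 2, 6 and 24 h post-dose and assayed for triglycerides and total cholesterol, with free access to food after the 6 h sample. Value is mean percent inhibition versus a separate vehicle-treated group, unpaired t test p < 0.05, NS = no significant change, N = 6.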

Rattus norvegicus [20] = test: Inhibition of plasma triglycerides in normolipidemic rats after 2 hr of 50 mg/kg oral dosing; type: functional; outline: as §2
Rattus norvegicus [21] = test: Inhibition of plasma triglycerides in normolipidemic rats after 24 h of 10 mg/kg oral dosing; type: functional; outline: as §2
Rattus norvegicus [22] = test: Inhibition of plasma triglycerides in normolipidemic rats after 24 hr of 50 mg/kg oral dosing; type: functional; outline: as §2
Rattus norvegicus [23] = test: Inhibition of plasma triglycerides in normolipidemic rats after 6 hr of 50 mg/kg oral dosing; type: functional; outline: as §2
Rattus norvegicus [24] = test: Inhibition of total cholesterol in normolipidemic rats after 2 hr of 10 mg/kg oral dosing; type: functional; outline: as §2
Rattus norvegicus [25] = test: Inhibition of total cholesterol in normolipidemic rats after 2 hr of 50 mg/kg oral dosing; type: functional; outline: as §2
Rattus norvegicus [26] = test: Inhibition of total cholesterol in normolipidemic rats after 24 hr of 10 mg/kg oral dosing; type: functional; outline: as §2
Rattus norvegicus [27] = test: Inhibition of total cholesterol in normolipidemic rats after 6 hr of 10 mg/kg oral dosing; type: functional; outline: as §2
Rattus norvegicus [28] = test: Inhibition of total cholesterol in normolipidemic rats after 6 hr of 50 mg/kg oral dosing; type: functional; outline: as §2
Canis familiaris [29] = test: Inhibition of plasma total cholesterol in the normolipidemic dogs after day 2 of oral administration of 10 mg/kg/ day.; type: functional, Canis lupus familiaris; outline: as §1
Canis familiaris [30] = test: Inhibition of plasma total cholesterol in the normolipidemic dogs after day 2 of oral administration of 2.5 mg/kg/ day.; type: functional, Canis lupus familiaris; outline: as §1
Canis familiaris [31] = test: Inhibition of plasma total cholesterol in the normolipidemic dogs after day 3 of oral administration of 1 mg/kg/ day.; type: functional, Canis lupus familiaris; outline: as §1
Canis familiaris [32] = test: Inhibition of plasma total cholesterol in the normolipidemic dogs after day 3 of oral administration of 10 mg/kg/ day.; type: functional, Canis lupus familiaris; outline: as §1
Canis familiaris [33] = test: Inhibition of plasma total cholesterol in the normolipidemic dogs after day 3 of oral administration of 2.5 mg/kg/ day.; type: functional, Canis lupus familiaris; outline: as §1
Canis familiaris [34] = test: Inhibition of plasma total triglycerides in the normolipidemic dogs after day 2 of oral administration of 5 mg/kg/ day.; type: functional, Canis lupus familiaris; outline: as §1
Canis familiaris [35] = test: Inhibition of plasma total triglycerides in the normolipidemic dogs after day 3 of oral administration of 1 mg/kg/ day.; type: functional, Canis lupus familiaris; outline: as §1
Canis familiaris [36] = test: Inhibition of plasma total triglycerides in the normolipidemic dogs after day 3 of oral administration of 10 mg/kg/ day.; type: functional, Canis lupus familiaris
Canis familiaris [37] = test: Inhibition of plasma total triglycerides in the normolipidemic dogs after day 3 of oral administration of 2.5 mg/kg/ day.; type: functional, Canis lupus familiaris
Canis familiaris [38] = test: Inhibition of plasma total triglycerides in the normolipidemic dogs after day 3 of oral administration of 5 mg/kg/ day.; type: functional, Canis lupus familiaris
Canis familiaris [39] = test: Inhibition of plasma total triglycerides in the normolipidemic dogs after day 4 of oral administration of 1 mg/kg/ day; type: functional, Canis lupus familiaris
Canis familiaris [40] = test: Inhibition of plasma total triglycerides in the normolipidemic dogs after day 4 of oral administration of 10 mg/kg/ day; type: functional, Canis lupus familiaris
Canis familiaris [41] = test: Inhibition of plasma total triglycerides in the normolipidemic dogs after day 4 of oral administration of 2.5 mg/kg/ day; type: functional, Canis lupus familiaris
Canis familiaris [42] = test: Inhibition of plasma total triglycerides in the normolipidemic dogs after day 4 of oral administration of 5 mg/kg/ day; type: functional, Canis lupus familiaris
Rattus norvegicus [43] = test: Inhibition of plasma triglycerides in normolipidemic rats after 6 hr of 10 mg/kg oral dosing; no significant change; type: functional, organism-based; set-up: dose 10 mg/kg; outline: as §2
Canis familiaris [44] = test: Inhibition of plasma total cholesterol in the normolipidemic dogs after day 4 of oral administration of 5 mg/kg/ day; type: functional, Canis lupus familiaris; outline: as §1
Rattus norvegicus [45] = test: Inhibition of total cholesterol in normolipidemic rats after 24 hr of 50 mg/kg oral dosing; type: functional; outline: as §2

COC(=O)N1CCN([C@H]2Cc3ccc(NC(=O)c4cccc(C)c4-c4ccc(C(F)(F)F)cc4)cc3C2)CC1
IC50 [1]: 40 nM
Lipid level (Canis familiaris [2]): 120 mg/dL
Lipid level (Canis familiaris [3]): 143 mg/dL
Lipid level (Canis familiaris [4]): 109 mg/dL
Lipid level (Canis familiaris [5]): 127 mg/dL
Lipid level (Canis familiaris [6]): 91 mg/dL
Lipid level (Canis familiaris [7]): 79 mg/dL
Lipid level (Canis familiaris [8]): <53 mg/dL
Lipid level (Canis familiaris [9]): <73 mg/dL
Lipid level (Canis familiaris [10]): <31 mg/dL
Lipid level (Canis familiaris [11]): <42 mg/dL
Lipid level (Canis familiaris [12]): 38 mg/dL
Lipid level (Canis familiaris [13]): 62 mg/dL
Lipid level (Canis familiaris [14]): 58 mg/dL
Lipid level (Canis familiaris [15]): 37 mg/dL
Lipid level (Canis familiaris [16]): 28 mg/dL
Lipid level (Canis familiaris [17]): 24 mg/dL
Lipid level (Canis familiaris [18]): 28 mg/dL
Reduction (Rattus norvegicus [19]): 70%
Reduction (Rattus norvegicus [20]): 80%
Reduction (Rattus norvegicus [21]): 29%
Reduction (Rattus norvegicus [22]): 44%
Reduction (Rattus norvegicus [23]): 56%
Reduction (Rattus norvegicus [24]): 40%
Reduction (Rattus norvegicus [25]): 35%
Reduction (Rattus norvegicus [26]): 15%
Reduction (Rattus norvegicus [27]): 29%
Reduction (Rattus norvegicus [28]): 50%
Lipid level (Canis familiaris [29]): 79 mg/dL
Lipid level (Canis familiaris [30]): 67 mg/dL
Lipid level (Canis familiaris [31]): 83 mg/dL
Lipid level (Canis familiaris [32]): 50 mg/dL
Lipid level (Canis familiaris [33]): 53 mg/dL
Lipid level (Canis familiaris [34]): 20 mg/dL
Lipid level (Canis familiaris [35]): 26 mg/dL
Lipid level (Canis familiaris [36]): 18 mg/dL
Lipid level (Canis familiaris [37]): 20 mg/dL
Lipid level (Canis familiaris [38]): 17 mg/dL
Lipid level (Canis familiaris [39]): 28 mg/dL
Lipid level (Canis familiaris [40]): 19 mg/dL
Lipid level (Canis familiaris [41]): 25 mg/dL
Lipid level (Canis familiaris [42]): 14 mg/dL
NS (Rattus norvegicus [43]): no significant change
Lipid level (Canis familiaris [44]): 38 mg/dL
Reduction (Rattus norvegicus [45]): 18%
